Assay results as given in the EternaBench riboswitch data.

Key:
MS2 coat protein [1] = assay: apparent Kd, MS2 coat protein; higher = weaker binding; RNA-MaP array; theophylline 2 mM where present
Summary of the method: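 Stalled E. coli RNA polymerase produced the designs on Illumina sequencing-chip clusters. SNAP-549-labelled MS2 coat protein was added from 0.7 or 1.5 nM, doubling to 3 µM, without and then with constant ligand, in 100 mM Tris-HCl pH 7.5, 80 mM KCl, 4 mM MgCl2, BSA, DTT, yeast tRNA and Tween-20. The apparent Kd is the median of filtered per-cluster fits of green signal normalised to red-channel RNA signal and control-cluster median Fmax.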

MS2 coat protein [2] = assay: apparent Kd, MS2 coat protein; higher = weaker binding; RNA-MaP array
Summary of the method: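 Designed RNAs were produced on an Illumina sequencing chip by transcription of sequenced DNA templates. Binding to fluorescently labeled MS2 coat protein (1.5 nM to 3 μM) was measured at room temperature with or without input ligand. The apparent Kd is the median of per-cluster binding-curve fits. Designs were excluded when measured on fewer than 10 clusters.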

[3] = designed as: ON switch for theophylline, no ligand
[4] = ligand present: theophylline, designed as: ON switch for theophylline
[5] = designed as: OFF switch for theophylline, no ligand
[6] = ligand present: theophylline, designed as: OFF switch for theophylline
[7] = designed as: ON switch for flavin mononucleotide, no ligand
[8] = ligand present: flavin mononucleotide, designed as: ON switch for flavin mononucleotide
[9] = designed as: OFF switch for flavin mononucleotide, no ligand
[10] = ligand present: flavin mononucleotide, designed as: OFF switch for flavin mononucleotide
[11] = designed as: ON switch for tryptophan, no ligand
[12] = ligand present: tryptophan, designed as: ON switch for tryptophan

Sequence	apparent Kd (MS2 coat protein [2]; [9]) [nM]	apparent Kd (MS2 coat protein [2]; [10]) [nM]	also measured
UGUAUGUGAUCUGAUACCAGUCCAACUGGUAAAACAUGAGGAUCACCCAUGUAAAAUUGGGACCCUUGGCAGCAGAUCGCAUACU	–	–	apparent Kd (MS2 coat protein [1]; [3]): 534 nM; apparent Kd (MS2 coat protein [1]; [4]): 28.4 nM
AAACGUUGCUGCGAUACCAGACAUGAGGAUCACCCAUGUACCAAGGUACGAAAAUAACAUGUCCCUUGGCAGCGCAGCAACGAAA	–	–	apparent Kd (MS2 coat protein [1]; [5]): 13.2 nM; apparent Kd (MS2 coat protein [1]; [6]): 336 nM
AUCGUACCUGAUGAUACCAGCAUGUGAUCAUAACAUGAGGAUCACCCAUGUAAUCAGUGAUGCCCUUGGCAGCAUGAUCGGUACA	–	–	apparent Kd (MS2 coat protein [1]; [3]): 57.3 nM; apparent Kd (MS2 coat protein [1]; [4]): 26.3 nM
GAGAGGCGCUAGAAGGCACGCGUUCGGAUUGAGUGAGGAUAUAGUCCUCUGCCACAUGAGGAUCACCCAUGUAGUUUGAUAGAG	–	–	apparent Kd (MS2 coat protein [2]; [7]): 6.28 nM; apparent Kd (MS2 coat protein [2]; [8]): 6.12 nM
CUUCAACAUGAGGAUCACCCAUGUAAGGAUAUCUGCCUCACAGCACCAAAGUGCGGGAAGAGAAGGUACGUAGU	15.4	14.5	–
AUGGGUACCACAGGAUAUUAGUAACACAUGAGGAUCACCCAUGUUUUACCGCUUGAAGCUUAGACUAAGAAGGGUGGCUUAGAA	–	–	apparent Kd (MS2 coat protein [2]; [7]): 55.1 nM; apparent Kd (MS2 coat protein [2]; [8]): 23.9 nM
CGUAACCAAGGAUAUACAUGAGGAUCACCCAUGUAUCGGGUCGGUCUGGGUCCAAUAAGUAGAAGGUGGCUGAU	29.3	39.7	–
UAUUGAAUCCUCCCGACAUGAGGAUCACCCAUGUUACCUGCGCAGGAUAUCGUAUGUAUACCCGGCGAGAAGGGCGCUAGCGAG	213	160	–
AAAUAAACCGAGGAUAUUAGAUUAGCAUACGAUUAAGAAGGCGGAACAUGAGGAUCACCCAUGUUGGGAGGUCU	67.8	211	–
UUAGCACAUGAGGAUCACCCAUGUCAGGAUAUACGGAAUGUCCUCUACAGGGCGCGCUGUAGAAGGGACCGGGC	9.53	9.76	–
GACCCACAUGAGGAUCACCCAUGUCAGGAUAUCCGAUCGUCAAAGACCCAAAUAAUUAGGAGAAGGGACAUUAA	15	15.4	–
CCGCUCGGGACAUGAGGAUCACCCAUGUUACCUUGCCGUGAGAGAAGGGACACGGCCAGCUCAUGUCAGGAUAUCUCAGCGUAU	–	–	apparent Kd (MS2 coat protein [2]; [7]): 48.3 nM; apparent Kd (MS2 coat protein [2]; [8]): 12.4 nM
CCUGGAUCAGAUCUUAAAGGCGGUUCUGAUACCAGUCUUUUCCGAGACCCUUGGCAGCAGAACACAUGAGGAUCACCCAUGUAAA	–	–	apparent Kd (MS2 coat protein [2]; [5]): 52.4 nM; apparent Kd (MS2 coat protein [2]; [6]): 46.5 nM
UUGGUUGCAUAGAAGGUGAGAUAGGAUCUACAUGAGGAUCACCCAUGUGUUAUCCCAAUUAGAAUCAAGGAUAUAUUGGCUUAU	–	–	apparent Kd (MS2 coat protein [2]; [7]): 19.1 nM; apparent Kd (MS2 coat protein [2]; [8]): 15.7 nM
UUAUAGGAAGGAUAUACAUGAGGAUCACCCAUGUUCAAACCAACGCACUAUCAUAAAUGUAGAAGGACCAACCC	11.9	10.1	–
CAUCGUCGGUCGGCCGCCACUACUGGACAUGAGGAUCACCCAUGUGGCCCGCUGUAUUAACCGCGUAGGACCGGGACGGGAGGUA	–	–	apparent Kd (MS2 coat protein [2]; designed as: OFF switch for tryptophan, no ligand): 30 nM; apparent Kd (MS2 coat protein [2]; ligand present: tryptophan, designed as: OFF switch for tryptophan): 32.9 nM
UCAAUAUGUCGUUGACAUGAGGAUCACCCAUGUACUAACUAGCAGGAUAUCGUGAUUAACCCUACCGAGAAGGGCUGUUGUAUU	–	–	apparent Kd (MS2 coat protein [2]; [7]): 40.7 nM; apparent Kd (MS2 coat protein [2]; [8]): 34.9 nM
CGUAUAGCAGGAUAUACAUGAGGAUCACCCAUGUUUUUCGUUGUGUGGUGCCAAGCGUGUAGAAGGGCUUCCUC	52.4	56.8	–
AAUAUGUAAGGAUAUACUGAAAUAAUAAUAAUAAUAAAUGAGUAGAAGGAACAUGAGGAUCACCCAUGUGAAAC	8.71	8.07	–
ACUCGUUAAGGAUAUACUCGGUUUACUUGCAUGUUCGGCGCACAUGAGGAUCACCCAUGUAGAAGGUAAUAUUC	24.6	27.2	–
CCUAACUGCGAGAAGGUACAGCGAUAGUGACUGUAAGGAUAUCGGGCGGUGCAUAUCUUAGUAAUACAUGAGGAUCACCCAUGU	8.7	6.82	–
GCAUCAUGAACGGCCGCCACUAAGGAAUGAGCGGCUCUUGCGAUACAUGAGGAUCACCCAUGUCUUAGGACCGGGUUCAUUGUCA	–	–	apparent Kd (MS2 coat protein [2]; [11]): 234 nM; apparent Kd (MS2 coat protein [2]; [12]): 127 nM
CGACCGCACGAGAAGGCUAGACAGCGGCGAUCUAGAGGAUAUCGACAUUCAACAUGAGGAUCACCCAUGUGAUUCCAACAAGCU	57.8	69.6	–
AUGUAGCCGUCGACUGUACCUUAUGCCGAUACCAGCUACCCGUGAAGCCCUUGGCAGCGGGAAACAUGAGGAUCACCCAUGUCAG	–	–	apparent Kd (MS2 coat protein [2]; [5]): 23.9 nM; apparent Kd (MS2 coat protein [2]; [6]): 41.3 nM
CGAAGAAAACGGAAAUCAAUAACAUGAGGAUCACCCAUGUCUCAGGAUAUAAGAGAAGGAUGUAGUUAGAAGGGAGAGUUAUGU	–	–	apparent Kd (MS2 coat protein [2]; [7]): 54.7 nM; apparent Kd (MS2 coat protein [2]; [8]): 42.4 nM
UUUAUUCUCUAUACAUGAGGAUCACCCAUGUCAAUGAUGUGCAGAAGGUGGUUCGGCUGUGACUCCAAGGAUAUGCAGAGAAUU	–	–	apparent Kd (MS2 coat protein [2]; [7]): 513 nM; apparent Kd (MS2 coat protein [2]; [8]): 115 nM

Sequence	apparent Kd (MS2 coat protein [2]; [9]) [nM]	apparent Kd (MS2 coat protein [2]; [10]) [nM]	also measured
UAGACGCACAAACAUGAGGAUCACCCAUGUGUACAGACGCUGCAGGAUAUCCUCUGAAGUUAGUAGGAGAAGGGCAAACAACCU	–	–	apparent Kd (MS2 coat protein [2]; [7]): 44.5 nM; apparent Kd (MS2 coat protein [2]; [8]): 27.3 nM
CGCAAACUAGGAUAUACAGGGCGAAAACGUUUACUUGGAUAACAUGAGGAUCACCCAUGUAGAAGGAGUUCUUA	28.9	160	–
UCGAGUAAGGAGAAGGACUAAUGGACUCACAAAGUAGGAUAUCCUGAACAUGAGGAUCACCCAUGUUGAUGUAACAUGUACUGG	–	–	apparent Kd (MS2 coat protein [2]; [7]): 118 nM; apparent Kd (MS2 coat protein [2]; [8]): 80.1 nM
GCUUCACAUGAGGAUCACCCAUGUCCGGAUACCAGCUCUCCAGACAGCCCUUGGCAGCCGAGCGCCCGAUUAUAUACCCUAGGAG	–	–	apparent Kd (MS2 coat protein [2]; [3]): 22 nM; apparent Kd (MS2 coat protein [2]; [4]): 29.9 nM
CUGUGCGAACAGAAGGUGGCGUGUUAUCGGGACCAAGGAUAUGUUUACUAUUGUGACAAUUCACAUGAGGAUCACCCAUGUACA	21.7	15.3	–
GCAGGCGAAGGAUAUACAUGAGGAUCACCCAUGUGUCAAACAAUAAUACCACUCAACUGUAGAAGGUCGGGCGA	13.9	11.4	–
CCUCCUCAUCGAGGAUAUUGGGUCUGACCUCCAUUUAGACAUGAGGAUCACCCAUGUAAAGUGUCCAAGAAGGCGAUACCGGGA	–	–	apparent Kd (MS2 coat protein [2]; [7]): 817 nM; apparent Kd (MS2 coat protein [2]; [8]): 648 nM
GUGAGACAUGAGGAUCACCCAUGUAAGGAUAUUGCCUCGACCAUAUAAACAUAUCGGACAAGAAGGUACAGGAG	37.8	29.1	–
AUCUUUGUAGGAUAUCCUGAGGCAAACAUGAGGAUCACCCAUGUCCCAAGAAUGACUAAAGGAGAAGGACACUCGG	20.6	20.7	–
UAGAGGACGGGAGGAUAUUCAGGUACAUCAGCCGAAGGCACACAUGAGGAUCACCCAUGUGGGUCGAAGAAGGCCCAGUUGACG	–	–	apparent Kd (MS2 coat protein [2]; [7]): 5.37 nM; apparent Kd (MS2 coat protein [2]; [8]): 4.67 nM
UACGUAUUAGGAGGAUAUGGCCCUCAUCUUUGACAUGAGGAUCACCCAUGUGGACAUUACGCCACCCAGAAGGCCUUGCUCGGA	468	344	–
GAGCACUUAGGAUAUUGGUUGACACACAUGAGGAUCACCCAUGUGAUUCCUGCCUUUAACCAAGAAGGAAGAGUAU	14.7	13.5	–
UGCGGACAUGAGGAUCACCCAUGUGCGGAUACCAGCAGCCGGCUCUGCCCUUGGCAGCCGCUACCCUUGCACGUUUAACGAUCCA	–	–	apparent Kd (MS2 coat protein [2]; [3]): 37.8 nM; apparent Kd (MS2 coat protein [2]; [4]): 36.7 nM
UUUAGUAUCUUAGAUACCAGUUUUGGGUGCUGAACGUCUCACAUGAGGAUCACCCAUGUAAACCCUUGGCAGCUACAUACGUAAA	–	–	apparent Kd (MS2 coat protein [2]; [5]): 45.5 nM; apparent Kd (MS2 coat protein [2]; [6]): 136 nM
UUGCUCCAUCAGAAGGUCUACGCACAUGAGGAUCACCCAUGUUCUGGAAUCAUCUUGUGUGCCAAGAAGGAUAUGACUUCAAGU	545	363	–
ACGUUCCUGAGAGGAUAUUCCAACAUGAGGAUCACCCAUGUAGAUGGUCGAUGCUUCCAUUCAGCGAAGAAGGCUCUAAAGGGC	22.3	15.7	–
UGUAUAGCGGCAGGAUAUGAGAGUGUAGGUGCUUCAGAAGGGCCAUGUGACGCUUUAAAUGGGACACAUGAGGAUCACCCAUGU	18	13.5	–
GCGGGACUGUAGAAGGGUUAUCCUUAAGGUCUGAUCACAUGAGGAUCACCCAUGUAACGGGUGGAACAGGAUAUACCAGAUCGC	42	48.4	–
AGGCAACAUGAGGAUCACCCAUGUCAGGAUAUAGUAAACACAAAUACGAGAAAUAUAACUAGAAGGGACAUAAU	16.6	18.5	–
UGUCGCAGGUUAGAUACCAGCGAGGCGCGGGUAAAUGUUCACAUGAGGAUCACCCAUGUUCGCCCUUGGCAGCUAGUAGGCAUAA	–	–	apparent Kd (MS2 coat protein [2]; [5]): 24.2 nM; apparent Kd (MS2 coat protein [2]; [6]): 100 nM
GAUACGCAGUCGGCCGCCACUUGCUAAGGUGACAAACCAAAACAUGAGGAUCACCCAUGUCUGAUAAGGACCGGGACCACCAUGG	–	–	apparent Kd (MS2 coat protein [2]; [11]): 79.5 nM; apparent Kd (MS2 coat protein [2]; [12]): 81.1 nM
CGUCAACAUGAGGAUCACCCAUGUUUCGAUACCAGUGACCCUCUCCACCCUUGGCAGCGAGCGCCCGCGCCUGAUAAAUCUUCUA	–	–	apparent Kd (MS2 coat protein [2]; [3]): 12.1 nM; apparent Kd (MS2 coat protein [2]; [4]): 14.2 nM
CUAGAACAUGAGGAUCACCCAUGUCAGGAUAUUCUUGGAUGCAUCCAAGCGAAAACAAGAAGAAGGGACGUAUA	10.8	10.4	–
UACGUGGAUGCGGCCGCCACUGCUCUGAGCGAGUUGCUCUAUGGACAUGAGGAUCACCCAUGUCACAGGACCGGGCACGCUUUAA	–	–	apparent Kd (MS2 coat protein [2]; [11]): 10.4 nM; apparent Kd (MS2 coat protein [2]; [12]): 9.67 nM
UUUAUAAUCGUAAGGAUAUCCGCGUUAGUCCACCCGGAGAAGGUACAUGAGGAUCACCCAUGUGAACUAUGGGU	24.4	28.5	–
UACAUGAGGAUCACCCAUGUUAACGCUUAGAUGCAUCGACGUGAGGAUAUCGGGUUAAACCAGCACGAGAAGGCACAUCCAGAU	–	–	apparent Kd (MS2 coat protein [2]; [7]): 34.5 nM; apparent Kd (MS2 coat protein [2]; [8]): 20.2 nM
